The results in this text go back to ChEMBL document CHEMBL3992537, “Design, Synthesis, and Biological Evaluation of Small, High-Affinity Siglec-7 Ligands: Toward Novel Inhibitors of Cancer Immune Evasion” (J Med Chem, 2017).

In assay [1] the target is T1, Sialic acid-binding Ig-like lectin 7 (Homo sapiens, UniProt Q9Y286). The assay can be described thus: Binding affinity to human IgG1-fused Siglec-7-Fc assessed as inhibition of Siglec-7-Fc binding to RBC preincubated for 10 mins followed by RBC addition measured after 20 mins by FACS analysis relative to sodium (4S,5R,6R)-5-acetamido-4-hydroxy-2-methoxy-6-((1R,2R)-1,2,3 trihydroxypropyl)tetrahydro-2H-pyran-2-carboxylate. A digest of the protocol:
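RBC flow-cytometry competition as above: Siglec-7-Fc 0.2 μg/mL with ligand 10 min at RT, then RBCs 20 min on ice, detected by anti-Fc-biotin/streptavidin-PE MFI. The reference ligand α-Me Neu5Ac is run in the same test. Relative inhibitory potency is calculated intra-test against it to offset inter-test variation from fresh RBCs.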

Assay [2] concerns the target T1, Sialic acid-binding Ig-like lectin 7. As to the kind of experiment: Binding affinity to human IgG1-fused Siglec-7-Fc. A digest of the protocol: (§1)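 Siglec-7-Fc (human IgG1 fusion), 0.2 μg/mL, premixed 10 min at RT in PBS with inhibitor dilution series. The mix is then added to pelleted freshly isolated human RBCs (0.1% suspension) for 20 min on ice. Bound Fc is detected with biotin goat anti-human Fc (10 μg/mL) and streptavidin-PE, then formaldehyde-fixed and read by flow cytometry. % inhibition is from MFI, with unstained RBCs as 100% and no inhibitor as 0%. IC50 derived.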

The target is the same in assay [3]. As to the kind of experiment: Binding affinity to human IgG1-fused Siglec-7-Fc measured after 2.5 hrs by ELISA relative to 3'sialyllactose. A digest of the protocol:
(§2)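 Streptavidin-coated plates carry 4 μg/mL biotinylated 6′sialyl-N-acetyllactosamine-polyacrylamide and are BSA-blocked. Ligand 10-fold dilutions (1 mM to 1 × 10⁻⁵ mM, PBS) and hSiglec7-Fc precomplexed with AP anti-human IgG are added for 2.5 h at 37 °C. Plates are developed with p-nitrophenyl phosphate (pH 9.8) and read at 405 nm for IC50. 3′- and 6′-sialyllactose serve as references for relative potency.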
In general terms: An ELISA detects its analyte on a solid surface through an enzyme-linked reagent.

For assay [4] the target is unchanged. The assay can be described thus: Binding affinity to human IgG1-fused Siglec-7-Fc measured after 2.5 hrs by ELISA. A digest of the protocol: as §2
For assay [5] the target is unchanged. As to the kind of experiment: Binding affinity to human IgG1-fused Siglec-7-Fc assessed as inhibition of Siglec-7-Fc binding to RBC preincubated for 10 mins followed by RBC addition measured after 20 mins by FACS analysis. A digest of the protocol: as §1
(Flow cytometry measures light scatter and fluorescence of single cells or particles in a stream.)

The target is the same in assay [6]. The assay can be described thus: Ratio of 3'sialyllactose Kd to relative inhibitory potency of test compound for human IgG1-fused Siglec-7-Fc by ELISA. A digest of the protocol: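 The Kd value is extrapolated by dividing the known Kd of 3′sialyllactose by the ELISA relative inhibitory potency. The ELISA uses plate-bound 6′sialyl-LacNAc-polyacrylamide with AP-precomplexed Siglec-7-Fc, 2.5 h at 37 °C, read at 405 nm.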

Structures are written as SMILES. pIC50, pKd: −log10 of the molar value. Bounds are passed on as bounds.

T1 sequence (Q9Y286 whole entry, the tested form may be a part): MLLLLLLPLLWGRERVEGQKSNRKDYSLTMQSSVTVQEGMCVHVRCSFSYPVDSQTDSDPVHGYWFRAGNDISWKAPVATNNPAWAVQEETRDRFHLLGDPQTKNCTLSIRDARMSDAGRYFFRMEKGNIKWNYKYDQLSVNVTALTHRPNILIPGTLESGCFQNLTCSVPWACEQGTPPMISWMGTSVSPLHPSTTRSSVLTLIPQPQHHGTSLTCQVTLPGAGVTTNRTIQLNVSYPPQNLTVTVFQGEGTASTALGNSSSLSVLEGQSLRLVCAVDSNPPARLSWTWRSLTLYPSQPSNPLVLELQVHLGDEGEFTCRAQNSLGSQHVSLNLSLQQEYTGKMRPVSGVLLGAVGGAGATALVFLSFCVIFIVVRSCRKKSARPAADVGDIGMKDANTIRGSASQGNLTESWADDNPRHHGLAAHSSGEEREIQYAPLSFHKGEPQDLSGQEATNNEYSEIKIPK

Consider `CC(=O)N[C@H]1[C@H]([C@H](O)[C@H](O)CNS(=O)(=O)NS(N)(=O)=O)O[C@@](OCCCn2cc(-c3ccc(-c4ccccc4)cc3)nn2)(C(=O)O)C[C@@H]1O`, for which, in assay [1], the fold change (FC) is 1.
Still for that read-out and setting: under `CC(=O)N[C@H]1[C@H]([C@H](O)[C@H](O)CNC(=O)C(N)=O)O[C@@](OCCCn2cc(-c3ccc(-c4ccccc4)cc3)nn2)(C(=O)O)C[C@@H]1O` stands 3.5.
Same read-out and setting: under `CC(=O)N[C@H]1[C@H]([C@H](O)[C@H](O)CNC(=O)C(=O)O)O[C@@](OCCCn2cc(-c3ccc(-c4ccccc4)cc3)nn2)(C(=O)O)C[C@@H]1O` stands 3.6; under `CCCNC[C@@H](O)[C@@H](O)[C@@H]1O[C@@](OCCCn2cc(-c3ccc(-c4ccccc4)cc3)nn2)(C(=O)O)C[C@H](O)[C@H]1NC(C)=O`, below 0.5; under `CC(=O)N[C@H]1[C@H]([C@H](O)[C@H](O)CNS(=O)(=O)C(F)(F)F)O[C@@](OCCCn2cc(-c3ccc(-c4ccccc4)cc3)nn2)(C(=O)O)C[C@@H]1O`, 0.41.
Still for that read-out and setting: the same measure for `COC1(C(=O)O)C[C@H](O)[C@@H](NC(C)=O)[C@H]([C@H](O)[C@H](O)CNC(=O)C(N)=O)O1` (stereo not given in full): 4.1.
As a reminder, the pKd is the Kd on a negative log10 scale, so that one unit is a factor of ten. Read a low pKd as a large Kd. As a reminder, the pIC50 is the IC50 on a negative log10 scale, so that one unit is a factor of ten. `CC(=O)N[C@H]1[C@H]([C@H](O)[C@H](O)CO)O[C@@](OC[C@H]2O[C@@H](O[C@H]3[C@H](O)[C@@H](O)[C@H](O)O[C@@H]3CO)[C@H](O)[C@@H](O)[C@H]2O)(C(=O)O)C[C@@H]1O` had a pKd in assay [2] of 3.62. Moreover, in assay [3], the fold change (FC) was found to be 1.4. Also, the pIC50 in assay [4] is 1.59.
On to `COC1(C(=O)O)C[C@H](O)[C@@H](NC(C)=O)[C@H]([C@H](O)[C@H](O)CNC(=O)Cc2ccccc2)O1` (stereo not given in full), for which, in assay [1], the fold change (FC) was 10.
On the same count and under the same terms, the same measure for `CC(=O)N[C@H]1[C@H]([C@H](O)[C@H](O)CNS(=O)(=O)c2ccccc2)O[C@@](OCCCn2cc(-c3ccc(-c4ccccc4)cc3)nn2)(C(=O)O)C[C@@H]1O`: 0.49; for `COC1(C(=O)O)C[C@H](O)[C@@H](NC(C)=O)[C@H]([C@H](O)[C@H](O)CNC(=O)c2ccccc2)O1` (stereo not given in full): below 1.5.
Same read-out and setting: the same measure for `COC1(C(=O)O)C[C@H](O)[C@@H](NC(C)=O)[C@H]([C@H](O)[C@H](O)CNC(=O)Cc2ccc(-c3ccccc3)cc2)O1` (stereo not given in full): 4.5.
On to `CCS(=O)(=O)NC[C@@H](O)[C@@H](O)[C@@H]1O[C@@](OCCCn2cc(-c3ccc(-c4ccccc4)cc3)nn2)(C(=O)O)C[C@H](O)[C@H]1NC(C)=O`, for which the pIC50 in assay [5] is 5.80; in assay [4], 3.64. Also, the fold change (FC) in assay [3] came to 161; in assay [1], 5210. For the same compound, the Ratio in assay [6] came to 4.2.
Regarding `CC(=O)N[C@H]1[C@H]([C@H](O)[C@H](O)CNS(=O)(=O)c2cccc3c(N(C)C)cccc23)O[C@@](OCCCn2cc(-c3ccc(-c4ccccc4)cc3)nn2)(C(=O)O)C[C@@H]1O`, the fold change (FC) in assay [1] is 0.09.
With `COC1(C(=O)O)C[C@H](O)[C@@H](NC(C)=O)[C@H]([C@H](O)[C@H](O)CNC(=O)CC2CCCCC2)O1` (stereo not given in full), in assay [1], the fold change (FC) is below 1.5.
For `CC(=O)N[C@H]1[C@H]([C@H](O)[C@@H](C)O)O[C@@](OCCCn2cc(-c3ccc(-c4ccccc4)cc3)nn2)(C(=O)O)C[C@@H]1O`, the fold change (FC) in assay [1] is 0.15.
The same measure, in the same setting: the same measure for `COC1(C(=O)O)C[C@H](O)[C@@H](NC(C)=O)[C@H]([C@H](O)[C@H](O)CNC(=O)C(=O)Nc2ccccc2)O1` (stereo not given in full): 58; for `CCCS(=O)(=O)NC[C@@H](O)[C@@H](O)[C@@H]1O[C@@](OCCCn2cc(-c3ccc(-c4ccccc4)cc3)nn2)(C(=O)O)C[C@H](O)[C@H]1NC(C)=O`: 0.33.
Same read-out and setting: under `CC(=O)N[C@H]1[C@H]([C@H](O)[C@H](O)CS)O[C@@](OCCCn2cc(-c3ccc(-c4ccccc4)cc3)nn2)(C(=O)O)C[C@@H]1O` stands 0.52.
On the same count and under the same terms, under `CC(=O)N[C@H]1[C@H]([C@H](O)[C@H](O)CNS(=O)(=O)O)O[C@@](OCCCn2cc(-c3ccc(-c4ccccc4)cc3)nn2)(C(=O)O)C[C@@H]1O` stands 33; under `CC(=O)N[C@H]1[C@H]([C@H](O)[C@H](O)CNS(N)(=O)=O)O[C@@](OCCCn2cc(-c3ccc(-c4ccccc4)cc3)nn2)(C(=O)O)C[C@@H]1O`, 0.45; under `COC1(C(=O)O)C[C@H](O)[C@@H](NC(C)=O)[C@H]([C@H](O)[C@H](O)CNC(=O)Cc2ccc3ccccc3c2)O1` (stereo not given in full), 8.2.
Consider `CC(=O)N[C@H]1[C@H]([C@H](O)[C@H](O)CNC(=O)C(=O)Nc2ccccc2)O[C@@](OCCCn2cc(-c3ccc(-c4ccccc4)cc3)nn2)(C(=O)O)C[C@@H]1O`, for which the fold change (FC) in assay [1] amounted to 6.8.
The same measure, in the same setting: the same measure for `CC(=O)NC[C@@H](O)[C@@H](O)[C@@H]1O[C@@](OCCCn2cc(-c3ccc(-c4ccccc4)cc3)nn2)(C(=O)O)C[C@H](O)[C@H]1NC(C)=O`: 0.73.
Still for that read-out and setting: the same measure for `CC(=O)N[C@H]1[C@H]([C@H](O)[C@H](O)CN)O[C@@](OCCCn2cc(-c3ccc(-c4ccccc4)cc3)nn2)(C(=O)O)C[C@@H]1O`: 0.24.
As for `CCCCS(=O)(=O)NC[C@@H](O)[C@@H](O)[C@@H]1O[C@@](OCCCn2cc(-c3ccc(-c4ccccc4)cc3)nn2)(C(=O)O)C[C@H](O)[C@H]1NC(C)=O`, the fold change (FC) in assay [1] was 0.16.
Same read-out and setting: the same measure for `COC1(C(=O)O)C[C@H](O)[C@@H](NC(C)=O)[C@H]([C@H](O)[C@H](O)CNC(=O)CC23CC4CC(CC(C4)C2)C3)O1` (stereo not given in full): below 1.5; for `COC1(C(=O)O)C[C@H](O)[C@@H](NC(C)=O)[C@H]([C@H](O)[C@H](O)CNC(=O)Nc2ccccc2)O1` (stereo not given in full): below 1; for `CC(=O)N[C@H]1[C@H]([C@H](O)[C@H](O)CNS(=O)(=O)NC(=O)OCc2ccccc2)O[C@@](OCCCn2cc(-c3ccc(-c4ccccc4)cc3)nn2)(C(=O)O)C[C@@H]1O`: 0.27.
As to `CC(=O)N[C@H]1[C@H]([C@H](O)[C@H](O)CO)O[C@@](OCCCn2cc(-c3ccc(-c4ccccc4)cc3)nn2)(C(=O)O)C[C@@H]1O`, the pIC50 in assay [5] is 4.28. In addition, the fold change (FC) in assay [1] was 152.
For the compound `CC(=O)N[C@H]1[C@H]([C@H](O)[C@H](O)CNCc2ccccc2)O[C@@](OCCCn2cc(-c3ccc(-c4ccccc4)cc3)nn2)(C(=O)O)C[C@@H]1O`, the fold change (FC) in assay [1] is below 0.5.
Same read-out and setting: under `CC(=O)N[C@H]1[C@H]([C@H](O)[C@H](O)CNc2c(O)c(=O)c2=O)O[C@@](OCCCn2cc(-c3ccc(-c4ccccc4)cc3)nn2)(C(=O)O)C[C@@H]1O` stands 0.28; under `CC(=O)N[C@H]1[C@H]([C@H](O)[C@H](O)CNS(=O)(=O)Cc2ccccc2)O[C@@](OCCCn2cc(-c3ccc(-c4ccccc4)cc3)nn2)(C(=O)O)C[C@@H]1O`, 0.17.
For the compound `CC(=O)N[C@H]1[C@H]([C@H](O)[C@H](O)CO)O[C@@](O[C@H]2[C@@H](O)[C@@H](CO)O[C@@H](O[C@H]3[C@H](O)[C@@H](O)[C@H](O)O[C@@H]3CO)[C@@H]2O)(C(=O)O)C[C@@H]1O`, the pKd in assay [2] was 3.17. This compound also had a pIC50 in assay [4] of 1.43.
In the case of `COC1(C(=O)O)C[C@H](O)[C@@H](NC(C)=O)[C@H]([C@H](O)[C@H](O)CNC(=O)Cc2cccc3ccccc23)O1` (stereo not given in full), the fold change (FC) in assay [1] is below 1.5.
For the compound `COC1(C(=O)O)C[C@H](O)[C@@H](NC(C)=O)[C@H]([C@H](O)[C@H](O)CO)O1` (stereo not given in full), the pIC50 in assay [5] was 2.09.
With `COC1(C(=O)O)C[C@H](O)[C@@H](NC(C)=O)[C@H]([C@H](O)[C@H](O)CNC(=O)c2ccc(-c3ccccc3)cc2)O1` (stereo not given in full), the fold change (FC) in assay [1] was below 1.5.
Still for that read-out and setting: the same measure for `CC(=O)N[C@H]1[C@H]([C@H](O)[C@H](O)CNC(=O)Cc2ccccc2)O[C@@](OCCCn2cc(-c3ccc(-c4ccccc4)cc3)nn2)(C(=O)O)C[C@@H]1O`: 0.6.
